The results in this text go back to the RNAGym collection of RNA variant scans (doi:10.1126/science.aae0568).

Variants at the floor of the assay were thinned out.

B1: tRNA (parent)
chain: GUUCCGUUGGCGUAAUGGUAACGCGUCUCCCUCCUAAGGAGAAGACUGCGGGUUCGAGUCCCGUACGGAACG

Variants of B1 are the subject of the data set. Briefly: yeast fitness relative to wild type (ratio to wild type); higher = fitter; tRNA-Arg(CCU), competitive growth, 37 C, YPD. In outline:
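Amplicons of the tRNA-Arg(CCU) gene were sequenced, 100-nucleotide paired-end, from the start population and from each end population of a pooled yeast competition. The competition, in six parallel replicates, lasted 24 hours in YPD at 37°C. Fitness relative to wild type was calculated from changes in genotype frequencies. Genotypes had to have ≥ 100 starting reads, and estimates < 0.5 were set to 0.5.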
Turning to GUUCCGUUGGCGUAAUGGUAACGCGUCUCCCUCGUAAGGAGAAGACUGCGGGUACGAGCCCCGUGCGGAGCG [C34G U54A U59C A65G A70G], the yeast fitness worked out at 0.84.

As to GUUCCGUUGGCGUAAUGGUAACGCGUCGCCCUCCUAACGGGAAGACUGCGGGUUCGAGUCCCGUACGGAACG [U28G G38C A40G], the yeast fitness was found to be 0.546.

As for GUCCCGUUGGCGUAAAGGUAACGCGUCUCCCUCCUAAGGAGAAGACUGCGGGUUCGAGUCCCGUACGGAACG [U3C U16A], the yeast fitness came to 0.936.

On to GUUCCGUUGGCGUAAUCGUAACGCGUCUCCCUCCUAAGGAGACGACUGCGAGUUCGAGUCCCGUACGGAACG [G17C A43C G51A], for which the yeast fitness is ≤ 0.5.

Consider GUUCCGUUGGCGUAAUGGUAACGCGUCUCCCUGCUAAGGGGCAGACUGCGGGUUCGAGUCCCGUAUGGAACG [C33G A40G A42C C66U], for which the yeast fitness is ≤ 0.5.

GUUCCAUUGGAGUAAUGGUAACGCGUCUCCCUCCUAAGGAGAAGACUGCGGGCUCGAGUCCCGUACGGAACG [G6A C11A U53C]: the yeast fitness is ≤ 0.5.

As to GUUCCGUUGGCGUAAUGGUAGCGCGUCUCCCUGCUAAAGAGAAGACUGCGGGUUCGAGUCCCGUACGGCACG [A21G C33G G38A A69C], the yeast fitness was ≤ 0.5.

GUUCCGUUGGCGUAAUGGUAACGCGUCUAUCUCUUAAGGAGAAGACUGCGGGUUCGAGUCUCGUAAGGAACG [C29A C30U C34U C61U C66A]: the yeast fitness was ≤ 0.5.

Consider GUUCGGUUGGCGUAAUGGUAACGCGUCUCGAUCCUAAGGAGAAGACUGCAGGUCCGAGACCCGUACGGAACG [C5G C30G C31A G50A U54C U59A], for which the yeast fitness was determined as 0.596.

On to GUUCGGUUGGCGUCAUGGUAACCCGUCUCCCUCCUAAAGAGAAGACUGCGGGUUCGACUCCCGUACGGAGCG [C5G A14C G23C G38A G58C A70G], for which the yeast fitness was 0.545.

Regarding GUUCCCUUGGCGUAGUGGUAAAGCGUCUGCCUCCUACGGAGAAGACUGCCGGUUCGAGUCCCGUAUGGAACG [G6C A15G C22A C29G A37C G50C C66U], the yeast fitness is ≤ 0.5.

Regarding GUUCCGUUGGCGUAAUGGUAACGCGUACGCCUCCUAAGGAGAAGACUGCGGGUUCGAGUCACGUACGGAACG [C27A U28C C29G C61A], the yeast fitness was found to be 0.664.

GUUCCGUUGGCGUAAUGGUGACGCGUCUCCCUCCUAAGGAGAAGACUGCGGGUUCGACUCCCGUACGGAACG [A20G G58C]: the yeast fitness was 1.

On to GUUCUGUUGGUGUAGUGGUAACGCGUCUCCCUCCUAAGGAGAAGACUGCGGGAUCGAGUCCCGUGCGGAACG [C5U C11U A15G U53A A65G], for which the yeast fitness is ≤ 0.5.

On to GUUCCCUUGGCGUAAUGGUAACGCGUCUCCCUUCUAAGGAGAAGACUGCGGAUUCGAGUCCCGUACGGAACG [G6C C33U G52A], for which the yeast fitness was ≤ 0.5.

For the variant GUUCCGUUGGCGUAAUGGUAACGCGUCUCCCUCCUAAGGCGAAGACCGCGGGUUCGAGUCCCGUACGGAACG [A40C U47C], the yeast fitness turned out to be 0.904.

As for GUUCCGUUGGAGUAAUGGUAACGCGUAUCCCUCCUAAGGAGAAGACUGCGGGUUCGAGUCCCGUACGGAGCG [C11A C27A A70G], the yeast fitness was ≤ 0.5.

For GGUCCGUUGGCGUAAUGAUAACGCGUAUCUCUCCUAAGGAGAAGACUGCGGGUUCGAGUCCCGUUCGGAACG [U2G G18A C27A C30U A65U], the yeast fitness is ≤ 0.5.

Regarding GUUCGGUUGGCGUAGUGGUAACGGGUCUCCCACGUAAGGAGAAGACUGCGGGUUCGAGUCCCGUACGAUUCG [C5G A15G C24G U32A C34G G68A A69U A70U], the yeast fitness was 0.516.

Regarding GUUCCGUUCGCGUAAUGGUAACGCGUCUCCCUCCUAAGGAGAACACUGCGGGUUCGAGUCCCGUACGGAACG [G9C G44C], the yeast fitness came to 0.65.

GUUCCGUAGGCGUAUUGGUAACGCGUCUGCCUCCUAAGGAAAAGACUGGGGGUUCGGGUCCCGUACGGAACG [U8A A15U C29G G41A C49G A57G]: the yeast fitness is ≤ 0.5.

In the case of GUUCCGUUGGCGUAAUGGUAAGGCGUCUACCUCCUAAGGAGAAGUCUGCGGGUUCGAGUCCCGUACGGAACG [C22G C29A A45U], the yeast fitness worked out at 0.615.

Turning to GUUCCGUUGGCGUAAUGGUAACGCGUCUUCAUCCUAAGGAGAGGACUGCGGGUUCGAGUCCCGUACCGAACG [C29U C31A A43G G67C], the yeast fitness is ≤ 0.5.

For GUUCCGUUGGCGUAAUGGUUACGCGACUCCCUCCUAAGGAGAAGACUGCGGGUUCGAGUCCCGUACGGAACG [A20U U26A], the yeast fitness stood at 0.754.

Turning to GUUCCGUUGGCGUACUGGUCACGCGUCUCCCUCCUAAGCAGAAGACUGCGGGUUCGAGUCCCGUACGGCACG [A15C A20C G39C A69C], the yeast fitness is ≤ 0.5.

Take GUUCAGUUAGCGUAAUGGUAACGCGUCUCCCUCCUAAGGAAAAGACUGCGGGUUCGAGUCCCGAACGGAACG [C5A G9A G41A U64A]: the yeast fitness was ≤ 0.5.

On to GUUCCGUUCGCGUAAUGGUAACGCGUCUCCCUCCUAAGGAGCAGACUGGGGGAUCGAGUCCCGUACGGAACG [G9C A42C C49G U53A], for which the yeast fitness is ≤ 0.5.

Consider GUUCCGUUGGCGUAAUGGUAACGCGUCUCGCUACUUAGGAGAAGACUGCGGGUUCGAGUCCCGUCCGGAACG [C30G C33A A36U A65C], for which the yeast fitness is 0.535.

For the variant GUUCCGUUGGCGUAACGGUAACGCGUCUCCCCCCUAAGGAGAAGACUGCGGGUUCGAGUCCCGUACGGAACG [U16C U32C], the yeast fitness worked out at 0.918.

Take GUUUGGUUGGCGUAAUGGUAACGCGUCUCCCUCCUAAGGAAAAGACUGCGGGUUCGAGCCCCGUACGGAACG [C4U C5G G41A U59C]: the yeast fitness is ≤ 0.5.

For the variant GUUUGGUUGGCGUAAUGGUAACGCGUCUGCGUCCUACGGAGAAGACUGCGGGUACGAGUCCCGUACGGAACG [C4U C5G C29G C31G A37C U54A], the yeast fitness was ≤ 0.5.

In the case of GCUCCGUUGGAGUAAUGGUAAGGCGUCUCCCUCCUAAGGAGAAGACUGCGGGUUCGAGUCCCGUACGGAACG [U2C C11A C22G], the yeast fitness is 0.602.

For the variant GUAUCGUUGGCGUAAUGGUAACGCGUCUCCCCCCUAAGGAGAAGACUGCGGGUUCGAGUCCCGCACGGAACG [U3A C4U U32C U64C], the yeast fitness stood at 0.877.

Turning to GUUCCGUUGGCGUAAUGGUAAGGCGUCUCCCUCCUAAGGAGAAGACUGCGGGUUCGAGUCCCGUAUGGAACG [C22G C66U], the yeast fitness came out at 0.896.

Turning to GUUCCGUUGGCGUAAUGGUAACGCGUCUCCCUCUUAAGGCGAAGACUGCGGGUUCGAGUCCUGUUCGGAACG [C34U A40C C62U A65U], the yeast fitness was ≤ 0.5.

As to GUUCGGUUGGCGUAAUGGUAACGCGUCUCCCUCAUAAGCAGAAGACUGCGGAUUCGAAUCCCAUACGGAACG [C5G C34A G39C G52A G58A G63A], the yeast fitness was ≤ 0.5.

On to GAUCCGUUGGCGUAAUGGUAACGCGUCUCCCUCCUAAGGAGAAAACUGCGGGUUCGAGUCCCGUAUGGAACG [U2A G44A C66U], for which the yeast fitness worked out at 0.588.

Regarding GGUCCGUUCGCAUAAUGGUAACGCGUCUCCCCCCUAAGGAGCAGAAUGCGGGUUCGAGUCCCGUUCGGAACG [U2G G9C G12A U32C A42C C46A A65U], the yeast fitness was ≤ 0.5.
